Experimental data pooled from the literature.
Compare with care: the assays were run in different laboratories.
Cell line: A549
Read-out: cell growth or viability

| Compound | technique | time | IC50 |
| --- | --- | --- | --- |
| CC1=C(O)C(=O)C=C2C1=CC=C1[C@@]2(C)CC[C@@]2(C)[C@@H]3C[C@](C)(C(=O)OCCCn4ccc5ccccc54)CC[C@]3(C)CC[C@]12C | MTT | 48 h | > 100 µM |
| COCCCOc1ccnc(COc2ccc(NC(=O)Nc3ccc(OC)cc3)cc2)c1C | MTT | 72 h | 11.4 µM |
| O=C(N/N=C1\C(=O)N(c2ccccc2)c2ccccc21)c1cc2ccccc2[nH]1 |  |  | 2.41 µM |
| CCC(=O)Nc1cc(Nc2nc(N3CCc4sccc4C3)c3cccnc3n2)c(OC)cc1N1CCC(N(C)C)CC1 | MTT |  | 1.25 µM |
| O=C(N/N=C/CN1CCCC1)Nc1cc2c(Nc3ccc(F)c(Cl)c3)ncnc2cc1O[C@H]1CCOC1 | MTT | 72 h | 6.48 µM |
| O=C(NC(=S)N1CCCCC1)c1ccc2ccccc2c1 |  | 48 h | 5.95 µM |
| COc1ccc2c(c1)/C(=N/NC(=O)c1cc3ccccc3[nH]1)C(=O)N2C |  |  | 1.93 µM |
| COc1ccccc1/C=C/CNCC(O)COc1cccc2ccccc12 (stereo not shown) | CCK-8 | 72 h | 16.9 µM |
| Cc1c(OCC(F)(F)F)ccnc1COc1ccc(NC(=O)Nc2cc(F)cc(F)c2)cc1 | MTT | 72 h | 7.67 µM |
| COc1cc2ncnc(Nc3ccc(F)c(Cl)c3)c2cc1NC(=O)N/N=C/CN(C)C | MTT | 72 h | 5.52 µM |
| COc1ccccc1OCCNC[C@@H](O)COc1cccc2[nH]c3ccccc3c12 | CCK-8 |  | 23.4 µM |
| CCNC(=S)NC(=O)c1ccc2ccccc2c1 |  | 48 h | 5.01 µM |
| COc1ccc(/C=C2\SC(=S)N(CC(=O)Nc3ccccc3)C2=O)cc1 | MTT |  | 25.7 µM |
| COc1cccc2c1C(=O)c1c(O)c3c(c(O)c1C2=O)C[C@@](O)(C(=O)CO)C[C@@H]3O[C@H]1C[C@H](N)[C@H](O)[C@H](C)O1 | MTT | 24 h | > 100 µM |
| NS(=O)(=O)OC[C@@H]1C[C@@H](n2ccc3c(N[C@H]4CCc5ccccc54)ncnc32)C[C@@H]1O | CCK-8 | 72 h | 0.8 µM |
| C=CC(=O)Nc1cc(Nc2nc(Nc3cnn(C)c3)c3sccc3n2)c(OC)cc1N(C)CCN(C)C | MTT |  | > 50 µM |
| CS(=O)(=O)c1ccc(-n2cc(/C=N/N=c3\[nH]c(-c4ccc([N+](=O)[O-])cc4)cs3)c(-c3ccc(Br)cc3)n2)cc1 | MTT | 48 h | 68.7 µM |
| COc1cc2ncnc(Nc3ccc(F)c(Cl)c3)c2cc1NC(=O)N/N=C/c1cccn1CCCN1CCCC1 | MTT | 72 h | 2.45 µM |
| COc1ccc(-c2nn(-c3ccc(S(C)(=O)=O)cc3)cc2C=N/N=c2\[nH]c(-c3ccc([N+](=O)[O-])cc3)cs2)cc1 | MTT | 48 h | 4.03 µM |
| CCOc1cc(OCC)cc(C(=O)O[C@@H]2CN3Cc4c(cc5c(c4OC)OCO5)[C@@]24C=C[C@H](OC)C[C@@H]34)c1 | WST-1 |  | > 10 µM |

| Compound | technique | time | IC50 |
| --- | --- | --- | --- |
| C=CC(=O)Nc1cc(Nc2nc(N3CCc4sccc4C3)c3cccnc3n2)c(OC)cc1N1CCC(N(C)C)CC1 | MTT |  | 0.393 µM |
| CN(C)CCn1cccc1/C=N/NC(=O)Nc1cc2c(Nc3ccc(F)c(Cl)c3)ncnc2cc1O[C@H]1CCOC1 | MTT | 72 h | 1.84 µM |
| COc1cc([C@@H]2c3cc4c(cc3[C@@H](O[C@@H]3O[C@@H]5CO[C@@H](C)O[C@H]5[C@H](O)[C@H]3O)[C@H]3COC(=O)[C@H]23)OCO4)cc(OC)c1O | MTT | 48 h | 11.9 µM |
| CC1=C(O)C(=O)C=C2C1=CC=C1[C@@]2(C)CC[C@@]2(C)[C@@H]3C[C@](C)(C(=O)OCCCBr)CC[C@]3(C)CC[C@]12C | MTT | 48 h | 4.95 µM |
| Cc1ccc(NC(=O)CSc2nnc(Cn3cnc4c3c(=O)n(C)c(=O)n4C)n2-c2ccccc2)c(C)c1 | MTT |  | 7.39 µM |
| CCCCNC(=O)NNC(=O)c1ccc(Nc2nccc(-c3ccccn3)n2)cc1 | MTT | 24 h | > 40 µM |
| O=C(NC(=S)NCc1ccc(CNC(=S)NC(=O)c2ccc3ccccc3c2)cc1)c1ccc2ccccc2c1 |  | 48 h | 2.82 µM |
| C=CC(=O)Nc1cc(Nc2nc(N3CCc4sccc4C3)c3cccnc3n2)c(OC)cc1N1CCN(CC)CC1 | MTT |  | 1.42 µM |
| Oc1ccc(-c2csc(Nc3ccc4c(O)ncnc4c3)n2)cc1 | MTT |  | 31.2 µM |
| COc1ccccc1NCC(O)COc1cccc2[nH]c3ccccc3c12 (stereo not shown) | CCK-8 | 72 h | 86.8 µM |
| Cc1ccc(C)n1-c1ccc(-c2nnc(-c3c(Cl)cccc3Cl)[nH]2)cc1 | MTT | 72 h | 231 µM |
| COc1ccnc(COc2ccc(NC(=O)Nc3ccc(Cl)c(C(F)(F)F)c3)cc2)c1OC | MTT | 72 h | 15.4 µM |
| CCCNc1nc(NCCC)nc(Nc2ccc(Br)cc2)n1 | SRB | 72 h | 16.1 µM |
| CC(C)C[C@H](NC(=O)[C@H](Cc1ccccc1)NC(=O)c1cnccn1)B(O)O | ATP luminescence |  | 0.02 µM |
| COc1cc([C@@H]2c3cc4c(cc3[C@@H](O[C@@H]3O[C@@H]5CO[C@@H](C)O[C@H]5[C@H](O)[C@H]3O)[C@H]3COC(=O)[C@H]23)OCO4)cc(OC)c1O | MTT | 72 h | 2 µM |
| CCC(=O)Nc1cc(Nc2nc(N3CCc4sccc4C3)c3cccnc3n2)c(OC)cc1N(C)C | MTT |  | > 50 µM |
| CCN(CC)CCCn1cccc1/C=N/NC(=O)Nc1cc2c(Nc3ccc(F)c(Cl)c3)ncnc2cc1O[C@H]1CCOC1 | MTT | 72 h | 2.36 µM |
| CC(C)(C)NC(=O)NNC(=O)c1ccc(Nc2nccc(-c3ccccn3)n2)cc1 | MTT |  | > 40 µM |
| COc1ccnc(COc2ccc(NC(=O)Nc3cccc(C(F)(F)F)c3)cc2)c1OC | MTT | 72 h | 6.65 µM |
| OCc1ccc2c(c1C#Cc1ccc(O)cc1)C(c1ccc(O)cc1)(c1ccc(O)cc1)c1cc(O)ccc1-2 | MTT | 48 h | > 50 µM |
